# Data: ChEMBL document CHEMBL4613265, “Novel Human Neutral Sphingomyelinase 2 Inhibitors as Potential Therapeutics for Alzheimer's Disease” (J Med Chem, 2020)
# Columns and labels:
# [1] = Stability in mouse liver microsomes assessed as parent compound remaining at 1 uM measured after 60 mins in absence of NADPH by LC-MS/MS analysis; type: ADME, Microsome; conditions: liver microsomes, read-out: Stability
# In short: (§1)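 Cofactor-free control for cofactor-independent degradation. Mouse or human liver microsomes at 0.2 mg/mL, 1 μM compound (final), 100 mM potassium phosphate at pH 7.4, no NADPH regenerating system. Adding microsomes started the reaction; run in triplicate. Sampled at 60 min and quenched with three volumes of ice-cold acetonitrile spiked with internal standard.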
# [2] = Stability in human liver microsomes assessed as parent compound remaining at 1 uM measured after 60 mins in absence of NADPH by LC-MS/MS analysis; type: ADME, Microsome; conditions: liver microsomes, read-out: Stability; in short: as §1
"remaining at 1 h, 1 µM [1] [%]","remaining at 1 h, 1 µM [2] [%]",Structure (SMILES)
> 95,> 95,CC(=O)N[C@@H]1CCN(c2cc(C)nn3c(-c4ccco4)c(C)nc23)C1
> 95,> 95,COc1ccc(-c2c(C)nc3c(N4CC[C@@H](N=[N+]=[N-])C4)cc(C)nn23)cc1OC
> 95,> 95,COc1ccc(-c2c(C)nc3c(N4CC[C@@H](NS(=O)(=O)c5ccc(NC(C)=O)cc5)C4)cc(C)nn23)cc1OC
> 95,> 95,CC(=O)N[C@@H]1CCN(c2cc(C)nn3c(-c4cccc(N5CCOCC5)c4)c(C)nc23)C1
> 95,> 95,COc1ccc(-c2c(C)nc3c(N4CC[C@@H](NC(C)=O)C4)cc(C)nn23)cc1F
> 95,> 95,COc1ccc(-c2c(C)nc3c(N4CCN(C(=O)OC(C)(C)C)C4)cc(C)nn23)cc1OC
> 95,> 95,COc1ccc(-c2c(C)nc3c(N4CC[C@@H](NS(N)(=O)=O)C4)cc(C)nn23)cc1OC
> 95,> 95,COc1ccc(-c2c(C)nc3c(N4CC[C@@H](NC(C)=O)C4)cc(Cl)nn23)cc1OC
> 95,> 95,COc1cc(-c2c(C)nc3c(N4CC[C@@H](NC(C)=O)C4)cc(C)nn23)ccc1F
> 95,> 95,COc1ccc(-c2c(C)nc3c(N4CC[C@H](O)C4)cc(C)nn23)cc1OC
> 95,> 95,COc1ccc(-c2c(C)nc3c(N4CC[C@@H](N)C4)cc(C)nn23)cc1OC
> 95,> 95,COc1ccc(-c2c(C)nc3c(N4CCN(C(=O)C5CCCCC5)CC4)cc(C)nn23)cc1OC
> 95,> 95,COc1ccc(-c2c(C)nc3c(N4CCC(F)(F)C4)cc(C)nn23)cc1OC
> 95,> 95,COc1ccc(-c2c(C)nc3c(N4CC[C@@H](O)C4)cc(C)nn23)cc1OC
> 95,> 95,CC(=O)N[C@@H]1CCN(c2cc(C)nn3c(-c4ccc(C(F)(F)F)cc4)c(C)nc23)C1
> 95,> 95,COc1ccc(-c2c(C)nc3c(N4CC[C@@H](F)C4)cc(C)nn23)cc1OC
> 95,> 95,CC(=O)N[C@@H]1CCN(c2cc(C)nn3c(-c4cccc(S(=O)(=O)N(C)C)c4)c(C)nc23)C1
> 95,> 95,COc1ccc(-c2c(C)nc3c(N4CC[C@@H](NC(=O)Oc5ccc6ccccc6c5)C4)cc(C)nn23)cc1OC
> 95,> 95,CC(=O)N[C@@H]1CCN(c2cc(C)nn3c(-c4ccccc4)c(C)nc23)C1
> 95,> 95,COc1ccc(-c2c(C)nc3c(N4CC[C@@H](NC(=O)OCc5ccccc5)C4)cc(C)nn23)cc1OC
> 95,> 95,COc1ccc(-c2c(C)nc3c(N4CC=CC4)cc(C)nn23)cc1OC
> 95,> 95,COc1ccc(-c2c(C)nc3c(N4CC[C@@H](NC(C)=O)C4)cc(C)nn23)cn1
> 95,> 95,CC(=O)N[C@@H]1CCN(c2cc(C)nn3cc(C)nc23)C1
> 95,> 95,COc1ccc(-c2c(C)nc3c(N4CC[C@@H](NC(=O)OC5CCCCC5)C4)cc(C)nn23)cc1OC
> 95,> 95,COc1ccc(-c2c(C)nc3c(N4CC[C@@H](NC(=O)COc5ccccc5)C4)cc(C)nn23)cc1OC
> 95,> 95,COc1ccc(-c2c(C)nc3c(N4CC[C@@H](NC(=O)NC(C)C)C4)cc(C)nn23)cc1OC
> 95,> 95,COc1ccc(-c2c(C)nc3c(N4CC[C@@H](NS(C)(=O)=O)C4)cc(C)nn23)cc1OC
